In ChEMBL document CHEMBL1145518, “Potent immune-modulating and anticancer effects of NKT cell stimulatory glycolipids” (2007):
Activity calls are given as the source filed them. The rule behind the calls is not given here.

Tests used:
[1] = Induction of IL3 secretion in human CD161+ CD3+ NKT cells at 10 ug/ml after 18 hrs relative to basal level; type: functional
In short: (§1)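 Human Vα24i NKT cell lines were expanded for 10 days on irradiated (3,000 rad) autologous immature DCs with 10 units/ml IL-2. The cells (1 × 10^5) were cocultured with 5 × 10^4 irradiated immature CD14+ DCs plus glycolipid at 10 μg/ml. Supernatants were collected at 18 h and read on a 22-plex Luminex bead panel. Triplicates, mean ± SD.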

[2] = Induction of IL12p40 secretion in human CD161+ CD3+ NKT cells at 10 ug/ml after 18 hrs relative to basal level; type: functional; in short: as §1
[3] = Induction of RANTES secretion in human CD161+ CD3+ NKT cells at 10 ug/ml after 18 hrs relative to basal level; type: functional; in short: as §1
[4] = Induction of GM-CSF secretion in human CD161+ CD3+ NKT cells at 10 ug/ml after 18 hrs relative to basal level; type: functional; in short: as §1
[5] = Induction of IL10 secretion in human CD161+ CD3+ NKT cells at 10 ug/ml after 18 hrs relative to basal level; type: functional; in short: as §1
NKT = assay: Stimulation of cell expansion of human invariant CD161+/ Valpha24+/ CD56+/ CD3+ NKT cells by flow cytometry method; type: functional, cell-based
In short: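 CD56+ NK/NKT mixtures (2 × 10^6) were isolated from human leukopaks with anti-CD56 microbeads. They were cocultured with 4 × 10^5 autologous immature CD14+ DCs pulsed with glycolipid at 3 μg/ml, or with 0.3% DMSO, on day 2 for 18 h. Suspension cells were then transferred and kept in 100 units/ml IL-2 with fresh medium every 3 days. On day 9, CD161+/Vα24TCR+ cells were gated by flow cytometry and total Vα24i NKT cells counted. Triplicates, mean ± SD.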

[6] = Induction of IL8 secretion in human CD161+ CD3+ NKT cells at 10 ug/ml after 18 hrs relative to basal level; type: functional; in short: as §1
[7] = Induction of MIPalpha secretion in human CD161+ CD3+ NKT cells at 10 ug/ml after 18 hrs relative to basal level; type: functional; in short: as §1
[8] = Induction of IL6 secretion in human CD161+ CD3+ NKT cells at 10 ug/ml after 18 hrs relative to basal level; type: functional; in short: as §1
[9] = Induction of IL2 secretion in human CD161+ CD3+ NKT cells at 10 ug/ml after 18 hrs relative to basal level; type: functional; in short: as §1
[10] = Induction of IL15 secretion in human CD161+ CD3+ NKT cells at 10 ug/ml after 18 hrs relative to basal level; type: functional; in short: as §1
[11] = Induction of MCP1 secretion in human CD161+ CD3+ NKT cells at 10 ug/ml after 18 hrs relative to basal level; type: functional; in short: as §1
[12] = Induction of TNFalpha secretion in human CD161+ CD3+ NKT cells at 10 ug/ml after 18 hrs relative to basal level; type: functional; in short: as §1
[13] = Induction of IFN-gamma secretion in human CD161+ CD3+ NKT cells at 10 ug/ml after 18 hrs relative to basal level; type: functional; in short: as §1
[14] = Induction of IL12p70 secretion in human CD161+ CD3+ NKT cells at 10 ug/ml after 18 hrs relative to basal level; type: functional; in short: as §1
[15] = Induction of IL13 secretion in human CD161+ CD3+ NKT cells at 10 ug/ml after 18 hrs relative to basal level; type: functional; in short: as §1
TC1 = assay: Antitumor activity in TC1 cells xenografted C57BL/6 mouse assessed as suppression of tumor growth at 2 ug, iv; type: functional, cell-based
In short: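 C57BL/6 mice (n = 5/group) were inoculated i.v. with TC-1 lung cancer cells. They were then treated i.v. with 2 μg glycolipid per mouse, or 100 μl of 1% DMSO, twice weekly for 4 weeks. Kaplan–Meier survival and body weight were followed, with tumor-free mice as an additional control.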

4T1 = assay: Antitumor activity in mouse 4T1 cells xenografted BALB/c mouse assessed as suppression of tumor growth at 2 ug, iv; type: functional, cell-based
In short: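 BALB/c mice (n = 6) were inoculated s.c. with 4T1 breast cancer cells. From day 3 they were treated i.v. with glycolipid or vehicle twice weekly for 4 weeks. Tumor volume was recorded every 3 days for 1 month, and survival was monitored up to 54 days.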

[16] = Induction of IL4 secretion in human CD161+ CD3+ NKT cells at 10 ug/ml after 18 hrs relative to basal level; type: functional; in short: as §1

| SMILES | Activity [1] | Activity [2] | Activity [3] | Activity [4] | Activity [5] | Activity (NKT) | Activity [6] | Activity [7] | Activity [8] | Activity [9] | Activity [10] | Activity [11] | Activity [12] | Activity [13] | Activity [14] | Activity [15] | Activity (TC1) | Activity (4T1) | Activity [16] |
| --- | --- | --- | --- | --- | --- | --- | --- | --- | --- | --- | --- | --- | --- | --- | --- | --- | --- | --- | --- |
| CCCCCCCCCCCCCC[C@@H](O)[C@@H](O)[C@H](CO[C@H]1O[C@H](CO)[C@H](O)[C@H](O)[C@H]1O)NC(=O)CCCCCCCCCc1ccccc1 | 1.8 | 1.4 | 2.1 | 3.4 | 1.4 | Active | 2.2 | 3.4 | 1.6 | 3.4 | 2.3 | 1.5 | 5.6 | 4.2 | 2.3 | 1.6 | Active | Active | 3.2 |
| CCCCCCCCCCCCCC[C@@H](O)[C@@H](O)[C@H](CO[C@H]1O[C@H](CO)[C@H](O)[C@H](O)[C@H]1O)NC(=O)CCc1ccc(C(F)(F)F)cc1 | 1.6 | 1.9 | 1.7 | 3.5 | 1.7 |  | 2.4 | 3.4 | 2.3 | 1.5 | 2.1 | 1.4 | 3.3 | 2.8 | 1.7 | 2.1 |  |  | 2.4 |
| CCCCCCCCCCCCCCCCCCCCCCCCCC(=O)N[C@@H](CO[C@@H]1O[C@H](CO)[C@H](O)[C@H](OS(=O)(=O)[O-])[C@H]1O)[C@H](O)[C@H](O)CCCCCCCCCCCCCC.[Na+] | 2.3 | 1.8 | 1.5 | 4.1 | 1.8 |  | 1.9 | 3.2 | 1.9 | 1.6 | 2.2 | 1.5 | 3.7 | 2.2 | 1.6 | 2.4 |  |  | 2.9 |
| CCCCCCCCCCCCCC[C@@H](O)[C@@H](O)[C@H](CO[C@H]1O[C@H](CO)[C@H](O)[C@H](O)[C@H]1O)NC(=O)CCc1ccc(CC(C)C)cc1 | 1.9 | 1.8 | 1.3 | 3.8 | 2.2 | Active | 5.5 | 2.8 | 2.1 | 1.3 | 2.2 | 0.9 | 1.9 | 1.9 | 1.8 | 1.4 |  |  | 2.2 |
